{"source": "ChEMBL document CHEMBL3860041", "about": "“Synthesis, biological evaluation and molecular modeling study of some new methoxylated 2-benzylthio-quinazoline-4(3H)-ones as nonclassical antifolates” (Bioorg Med Chem Lett, 2016)", "key": {"[1]": {"assay": "Growth inhibition of human COLO205 cells at 10 uM after 48 hrs by SRB assay relative to control", "assay_type": "functional", "conditions": "COLO 205, 48 h, read-out: GI", "outline": "(§1)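 NCI 60-cell-line panel, nine tumor subpanels; compounds tested at a single dose of 10 μM in the primary screen.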"}, "[2]": {"assay": "Growth inhibition of human SW620 cells at 10 uM after 48 hrs by SRB assay relative to control", "assay_type": "functional", "conditions": "SW-620, 48 h, read-out: GI", "outline": "(§2)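 Primary screen across the full NCI 60 human tumour cell line panel, which covers nine tumour subpanels. A single dose of 10 μM was applied to each line, and growth was recorded for each cell line.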"}, "[3]": {"assay": "Growth inhibition of human SNB75 cells at 10 uM after 48 hrs by SRB assay relative to control", "assay_type": "functional", "conditions": "SNB-75, 48 h, read-out: GI", "outline": "as §2"}, "[4]": {"assay": "Growth inhibition of human SK-MEL-5 cells at 10 uM after 48 hrs by SRB assay relative to control", "assay_type": "functional", "conditions": "SK-MEL-5, 48 h, read-out: GI", "outline": "as §2"}, "[5]": {"assay": "Growth inhibition of human SF268 cells at 10 uM after 48 hrs by SRB assay relative to control", "assay_type": "functional", "conditions": "SF-268, 48 h, read-out: GI", "outline": "as §1"}, "[6]": {"assay": "Growth inhibition of human SR cells at 10 uM after 48 hrs by SRB assay relative to control", "assay_type": "functional", "conditions": "read-out: GI", "outline": "as §2"}, "[7]": {"assay": "Growth inhibition of human HCT15 cells at 10 uM after 48 hrs by SRB assay relative to control", "assay_type": "functional", "conditions": "HCT-15, 48 h, read-out: GI", "outline": "as §1"}, "[8]": {"assay": "Growth inhibition of human SF295 cells at 10 uM after 48 hrs by SRB assay relative to control", "assay_type": "functional", "conditions": "SF-295, 48 h, read-out: GI", "outline": "as §1"}, "[9]": {"assay": "Growth inhibition of human RPMI8226 cells at 10 uM after 48 hrs by SRB assay relative to control", "assay_type": "functional", "conditions": "RPMI-8226, 48 h, read-out: GI", "outline": "as §1"}, "[10]": {"assay": "Growth inhibition of human MDA-MB-468 cells at 10 uM after 48 hrs by SRB assay relative to control", "assay_type": "functional", "conditions": "MDA-MB-468, 48 h, read-out: GI", "outline": "as §1"}, "[11]": {"assay": "Growth inhibition of human MDA-MB-435 cells at 10 uM after 48 hrs by SRB assay relative to control", "assay_type": "functional", "conditions": "MDA-MB-435, 48 h, read-out: GI", "outline": "as §1"}, "[12]": {"assay": "Growth inhibition of human HCC2998 cells at 10 uM after 48 hrs by SRB assay relative to control", "assay_type": "functional", "conditions": "HCC 2998, 48 h, read-out: GI", "outline": "as §1"}, "[13]": {"assay": "Growth inhibition of human NCI-H522 cells at 10 uM after 48 hrs by SRB assay relative to control", "assay_type": "functional", "conditions": "NCI-H522, 48 h, read-out: GI", "outline": "as §1"}, "[14]": {"assay": "Growth inhibition of human M14 cells at 10 uM after 48 hrs by SRB assay relative to control", "assay_type": "functional", "conditions": "M14, 48 h, read-out: GI", "outline": "as §1"}, "[15]": {"assay": "Growth inhibition of human IGROV1 cells at 10 uM after 48 hrs by SRB assay relative to control", "assay_type": "functional", "conditions": "IGROV-1, 48 h, read-out: GI", "outline": "as §1"}, "[16]": {"assay": "Growth inhibition of human SKOV3 cells at 10 uM after 48 hrs by SRB assay relative to control", "assay_type": "functional", "conditions": "SK-OV-3, 48 h, read-out: GI", "outline": "as §2"}, "[17]": {"assay": "Growth inhibition of human MCF7 cells at 10 uM after 48 hrs by SRB assay relative to control", "assay_type": "functional", "conditions": "MCF7, 48 h, read-out: GI", "outline": "as §1"}, "[18]": {"assay": "Growth inhibition of human OVCAR4 cells at 10 uM after 48 hrs by SRB assay relative to control", "assay_type": "functional", "conditions": "OVCAR-4, 48 h, read-out: GI", "outline": "as §1"}, "[19]": {"assay": "Growth inhibition of human KM12 cells at 10 uM after 48 hrs by SRB assay relative to control", "assay_type": "functional", "conditions": "KM12, 48 h, read-out: GI", "outline": "as §1"}, "[20]": {"assay": "Growth inhibition of human UACC257 cells at 10 uM after 48 hrs by SRB assay relative to control", "assay_type": "functional", "conditions": "UACC-257, 48 h, read-out: GI", "outline": "as §2"}, "[21]": {"assay": "Growth inhibition of human ACHN cells at 10 uM after 48 hrs by SRB assay relative to control", "assay_type": "functional", "conditions": "read-out: GI", "outline": "as §1"}, "[22]": {"assay": "Growth inhibition of human PC3 cells at 10 uM after 48 hrs by SRB assay relative to control", "assay_type": "functional", "conditions": "PC-3, 48 h, read-out: GI", "outline": "as §1"}, "[23]": {"biological_target": "T1, Dihydrofolate reductase (Bos taurus, UniProt P00376)", "T1 sequence (P00376 whole entry)": "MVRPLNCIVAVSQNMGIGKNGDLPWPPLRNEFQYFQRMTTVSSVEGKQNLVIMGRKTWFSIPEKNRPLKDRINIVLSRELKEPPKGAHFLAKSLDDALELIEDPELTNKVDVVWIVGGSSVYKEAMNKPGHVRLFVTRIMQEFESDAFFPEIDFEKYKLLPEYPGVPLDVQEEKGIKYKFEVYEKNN", "assay": "Inhibition of bovine liver DHFR preincubated for 2 mins followed by addition of FH2 as substrate and NADPH"}, "[24]": {"assay": "Growth inhibition of human NCI-322M cells at 10 uM after 48 hrs by SRB assay relative to control", "assay_type": "functional", "conditions": "read-out: GI", "outline": "as §1"}, "[25]": {"assay": "Growth inhibition of human A498 cells at 10 uM after 48 hrs by SRB assay relative to control", "assay_type": "functional", "conditions": "A498, 48 h, read-out: GI", "outline": "as §1"}, "[26]": {"assay": "Growth inhibition of human MALME-3M cells at 10 uM after 48 hrs by SRB assay relative to control", "assay_type": "functional", "conditions": "read-out: GI", "outline": "as §1"}, "[27]": {"assay": "Growth inhibition of human OVCAR3 cells at 10 uM after 48 hrs by SRB assay relative to control", "assay_type": "functional", "conditions": "OVCAR-3, 48 h, read-out: GI", "outline": "as §1"}}, "data": [{"molecule": "COc1cc2nc(SCc3cc(OC)c(OC)c(OC)c3)n(-c3ccccc3OC)c(=O)c2cc1OC", "values": [{"measurement": "inhibition of growth at 10 µM", "setting": "[1]", "result": "< 10", "unit": "%"}, {"measurement": "inhibition of growth at 10 µM", "setting": "[2]", "result": 23.6, "unit": "%"}, {"measurement": "inhibition of growth at 10 µM", "setting": "[3]", "result": 37.2, "unit": "%"}, {"measurement": "inhibition of growth at 10 µM", "setting": "[4]", "result": "< 10", "unit": "%"}, {"measurement": "inhibition of growth at 10 µM", "setting": "[5]", "result": 30.1, "unit": "%"}, {"measurement": "inhibition of growth at 10 µM", "setting": "[6]", "result": 76.2, "unit": "%"}, {"measurement": "inhibition of growth at 10 µM", "setting": "[7]", "result": 24.6, "unit": "%"}, {"measurement": "inhibition of growth at 10 µM", "setting": "[8]", "result": 26.2, "unit": "%"}, {"measurement": "inhibition of growth at 10 µM", "setting": "[9]", "result": 28.8, "unit": "%"}, {"measurement": "inhibition of growth at 10 µM", "setting": "[10]", "result": 23, "unit": "%"}, {"measurement": "inhibition of growth at 10 µM", "setting": "[11]", "result": 100, "unit": "%"}, {"measurement": "inhibition of growth at 10 µM", "setting": "[12]", "result": "< 10", "unit": "%"}, {"measurement": "inhibition of growth at 10 µM", "setting": "[13]", "result": "< 10", "unit": "%"}, {"measurement": "inhibition of growth at 10 µM", "setting": "[14]", "result": 23, "unit": "%"}, {"measurement": "inhibition of growth at 10 µM", "setting": "[15]", "result": 16.9, "unit": "%"}, {"measurement": "inhibition of growth at 10 µM", "setting": "[16]", "result": "< 10", "unit": "%"}, {"measurement": "inhibition of growth at 10 µM", "setting": "[17]", "result": 23, "unit": "%"}, {"measurement": "inhibition of growth at 10 µM", "setting": "[18]", "result": 16.9, "unit": "%"}, {"measurement": "inhibition of growth at 10 µM", "setting": "[19]", "result": 45.9, "unit": "%"}, {"measurement": "inhibition of growth at 10 µM", "setting": "[20]", "result": "< 10", "unit": "%"}, {"measurement": "inhibition of growth at 10 µM", "setting": "[21]", "result": 11.5, "unit": "%"}, {"measurement": "inhibition of growth at 10 µM", "setting": "[22]", "result": 38.9, "unit": "%"}, {"measurement": "IC50", "setting": "[23]", "result": 800, "unit": "nM"}, {"measurement": "inhibition of growth at 10 µM", "setting": "[24]", "result": 14.9, "unit": "%"}, {"measurement": "inhibition of growth at 10 µM", "setting": "[25]", "result": 74.6, "unit": "%"}, {"measurement": "inhibition of growth at 10 µM", "setting": "[26]", "result": 37, "unit": "%"}, {"measurement": "inhibition of growth at 10 µM", "setting": "[27]", "result": 51.8, "unit": "%"}]}]}
